Bioassay records: PubChem, several laboratories
Most compounds without a hit are left out; they make up all but 2.6% or so of the library.
LMPTP block = blocks human LMPTP phosphatase; actives 0.22% (n = 360,000); recombinant LMPTP-A, OMFP fluorogenic substrate, fluorescence intensity; inhibition, % at 20 µM; P24666;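 active = compounds that cut the enzyme signal by at least half of the control window in the single-dose screen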
Target sequence (P24666 whole entry, looked up): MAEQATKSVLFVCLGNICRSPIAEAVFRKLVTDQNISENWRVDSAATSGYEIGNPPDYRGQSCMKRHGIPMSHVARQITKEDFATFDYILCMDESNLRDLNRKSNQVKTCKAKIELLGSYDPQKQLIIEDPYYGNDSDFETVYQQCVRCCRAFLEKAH
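test system = LMPTP-A | amount = 0.625 nM LMPTP-A final | reagent = fluorogenic phosphatase substrate OMFP at 400 µM final | incubation = 50 min at room temperature | benchmarks = no-enzyme low control, uninhibited high control | medium = Bis-Tris pH 6.0, DTT, detergent | signal = fluorescence intensity of OMFP turnover product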
rCAG RNA binder = binds r(CAG) RNA repeats; r(CAG) RNA repeat, TO-PRO-1 dye displacement fluorescence; inhibition, % at 3 µM; AID 651821; actives 1.3% (n = 370,000);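 active = inhibition above the plate cutoff, the mean of all test compounds on that plate plus 3 SD, cut at about 35% in these data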;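 also: higher means more dye released from RNA so lower well fluorescence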
NadD block = NadD (S. aureus) enzyme inhibition | purified NadD enzyme, colorimetric absorbance read-out | inhibition, % at 20 µM | actives 0.78% (n = 360,000) | AID 602399; in the data active = inhibition above about 26%
Scp1 inh = Scp-1 (human) phosphatase inhibition; actives 0.88% (n = 340,000); inhibition, % at 20 µM; Recombinant Scp1, phosphopeptide, malachite green phosphate absorbance; AID 493091;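 active = inhibition above about 50% at 20 µM, limit read from the data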
Target sequence (Q9GZU7 76-261 limits assumed): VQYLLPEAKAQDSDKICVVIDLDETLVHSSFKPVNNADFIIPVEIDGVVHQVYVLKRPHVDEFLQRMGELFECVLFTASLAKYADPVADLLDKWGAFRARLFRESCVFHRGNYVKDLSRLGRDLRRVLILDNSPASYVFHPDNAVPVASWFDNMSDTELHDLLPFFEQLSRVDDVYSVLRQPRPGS
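Assay system: SCP-1 catalytic fragment, aa 76-261 | Buffer or medium: Tris acetate buffer pH 5.5 with MgCl2 and Tween-20 | Compound: One concentration, 20 µM, with 1.0% DMSO | Also added: Phospho 17-mer peptide substrate | Signal: Absorbance at 630 nm | Incubation: 45 min enzyme reaction at room temperature | Measure: % inhibition of SCP-1 phosphate liberation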
STEP inh = inhibitors of human striatal-enriched phosphatase STEP; P54829; recombinant STEP, OMFP fluorogenic substrate, fluorescence; inhibition, % at 20 µM; actives 0.25% (n = 360,000); AID 588621;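 active = inhibition at 20 µM, scaled per plate between control wells, above about 37%, limit read from the data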
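Material: STEP (striatal-enriched tyrosine phosphatase) enzyme, cell-free | Medium: 50 mM Bis-Tris pH 6.0 with 2.5 mM DTT and 0.005% Tween 20 | Read-out: Percent inhibition scaled to no-enzyme and uninhibited-enzyme controls, plate-pattern corrected | Signal: Fluorescence read at 480 nm ex / 540 nm em | Times: 20 min reaction, room temperature, in the dark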
NadD inh conf = confirmation of Staphylococcus aureus NadD inhibitors. shares compounds with NadD block. actives 13% (n = 2,000). AID 624309. purified S. aureus NadD, colorimetric enzyme assay. inhibition, % at 20 µM; in the data active = inhibition mostly above about 42%, no sharp cut-off; inactive = mostly below about 42%
Numbers stand for hits; i = inactive; nt = no result given.

SMILES	LMPTP block	rCAG RNA binder	NadD block	Scp1 inh	STEP inh	NadD inh conf
COc1cc(OC)c(N(C)S(=O)(=O)c2cccc(C(=O)Nc3nnc(C4CC4)s3)c2)cc1Cl	i	i	32	i	i	i
CCOC(=O)CN1C(=O)S/C(=C/c2ccco2)C1=O	i	i	i	i	i	nt
COc1cccc(-c2nc3ccccc3c(=O)o2)c1	i	i	i	i	i	nt
COCCN(C[C@@H]1[C@H](c2ccccc2)[C@H](CO)N1c1nc(C)c(C)s1)S(=O)(=O)c1ccccc1[N+](=O)[O-]	nt	i	nt	nt	nt	nt
CCOc1ccc(N=Nc2c(=O)[nH]n3c(=O)c4c([nH]c23)CCCC4)cc1	i	i	31.7	i	i	i
Cc1cc(C(=O)c2ccccc2)cc(C)c1O	i	i	i	i	i	nt
CC(C)CN1C(=O)c2ccc(NC(=O)c3cccs3)cc2C1=O	i	i	i	i	i	nt
C/C=C\C=C/C(=O)Nc1cccc(C2=NOC3(C2)C[C@@H](C(N)=O)N(C(=O)COc2ccc(Cl)cc2)C3)c1 (some centres undefined)	i	i	38.3	i	i	61.6
Cc1ccc(S(=O)(=O)c2nnn3c2nc(N2CCN(c4ccccn4)CC2)c2ccccc23)cc1C	i	i	40.2	i	i	i
CCOc1ccc(-c2csc(/C(C#N)=C\c3ccc(O)c([N+](=O)[O-])c3)n2)cc1	i	i	48	i	i	i
O=C(Nc1ccc(Oc2ccc3c(c2)C(=O)N(c2ccc(O)cc2)C3=O)cc1)c1cccs1	i	i	33.6	i	i	i
O=C(NCCc1ccccc1F)C1CCC(=O)N(Cc2ccccc2F)C1 (centres undefined)	i	i	i	i	i	nt
Clc1cccc(Cc2c(-c3ccco3)nc3ccc(Br)cn23)c1	i	i	41.2	nt	i	i
CCOC(=O)[C@@]12CCCC3=C1N(CCC3)C(=O)[C@H]2CC(=O)NCCc1ccccc1OC	nt	i	nt	nt	nt	nt
COc1cccc(N(C(=O)c2ccco2)c2nc(-c3sc(NC(=O)c4ccco4)nc3C)cs2)c1	i	i	36	i	i	i
COc1ccc(C=C2c3ccccc3C(=O)c3ccccc32)c(OC)c1	i	i	i	nt	i	nt
Cc1cccc(C)c1Nc1nnc(SC/C(O)=C(\C#N)c2nc3ccccc3[nH]2)s1	i	i	31.9	i	i	68.9
CCCn1c(C2CCCN2c2nc(-c3cccc(Br)c3)cs2)nc2cc(Cl)c(Cl)cc21 (centres undefined)	i	i	36.1	i	i	i
O=C(Cc1ccccc1F)Nc1nnc(-c2cccnc2)s1	nt	i	nt	nt	nt	nt
C/C=C/c1ccc(OCC(=O)O)c(OC)c1	i	i	i	i	i	nt
COc1cc2c(cc1NC(=O)C(C)OC(=O)c1ccc(S(=O)(=O)Nc3ccccc3Cl)cc1)oc1ccccc12 (centres undefined)	i	i	32	i	i	i
CCCCCC(=O)Nc1cccc(C2=NOC3(C2)C[C@@H](C(N)=O)N(C(=O)Cc2ccc([N+](=O)[O-])cc2)C3)c1 (some centres undefined)	i	i	i	i	i	nt
COc1cccc(Cn2cc(COC(=O)N3CCOCC3)nn2)c1	nt	i	nt	nt	nt	nt
O=C(NCCO)C1(C(=O)C2CC2)CC(c2ccccn2)=NO1 (centres undefined)	nt	i	nt	nt	nt	nt
O=C(CNc1cccc2ccccc12)N/N=C/c1ccc([N+](=O)[O-])cc1	i	i	39.6	i	i	44.2
SMILES	LMPTP block	rCAG RNA binder	NadD block	Scp1 inh	STEP inh	NadD inh conf
O=S1(=O)c2ccc(Br)cc2OC2CCCC[C@@H]2N1Cc1ccccc1 (some centres undefined)	nt	i	nt	nt	nt	nt
Cc1ccc(N2C(=O)C3Sc4[nH]c(=O)sc4C(c4ccccc4)C3C2=O)cc1 (centres undefined)	i	i	i	i	i	nt
CSc1ccc(C2C(C#N)=C(N)Oc3c2ccc(=O)c2c(C)oc(C)c32)cc1 (centres undefined)	i	i	57.7	i	i	i
O=C(CCN1C(=O)/C(=C/c2ccc(F)cc2)SC1=S)Nc1cccnc1	i	i	i	i	i	nt
Cc1nnc(NC(=O)c2sc3nc(-c4cccs4)cc(C(F)(F)F)c3c2N)s1	i	42	30	i	i	i
C[C@H]1C2CC(OC(=O)Nc3ccc4c(c3)OCO4)C(C2)[C@H]2CCCCN21 (some centres undefined)	nt	i	nt	nt	nt	nt
O=S(=O)(Nc1cccc(-c2ccc(N3CCCCCC3)nn2)c1)c1ccccc1Cl	i	i	50	i	i	i
CCCNC(=O)Cn1c(=O)/c(=C\c2ccc(-c3cccc([N+](=O)[O-])c3)o2)s/c1=C\C(=O)C(C)(C)C	i	i	34.9	i	i	i
O=C(Nc1ccc(Cl)cc1)c1nc[nH]c1C(=O)NCCN(CCNC(=O)c1[nH]cnc1C(=O)Nc1ccc(Cl)cc1)CCNC(=O)c1[nH]cnc1C(=O)Nc1ccc(Cl)cc1	i	nt	57	i	i	i
Cc1ccc(NS(=O)(=O)c2cc(NC(=O)c3ccc4c(c3)NC(=O)CS4)ccc2Cl)c(C)c1	i	i	37.4	i	i	52.2
CCCCC(=O)Nc1ccc(C(=O)NNC(=O)CCc2ccccc2)cc1	i	i	i	i	i	nt
CC1(C)CC(=O)C=C(c2ccccc2-c2cccc(C(N)=O)c2)C1=O	nt	i	nt	nt	nt	nt
COc1cccc(N2[C@@H](CC(=O)O)c3ccccc3S2(=O)=O)c1	i	i	i	i	i	nt
N#Cc1ccccc1/C=N/Nc1nc(-c2ccccc2)c2cc(Br)ccc2n1	i	i	i	i	i	nt
Cc1ccc(-c2csc3ncnc(SCc4ccc(C(=O)O)cc4)c23)cc1	i	i	31.9	i	i	i
CC1(C(=O)NS(=O)(=O)c2cccc(F)c2)CCN1C(=O)Cc1ccccc1Cl (centres undefined)	i	i	i	nt	i	nt
Cc1ccccc1N=Nc1c(C)[nH]n(-c2ccccc2)c1=O	nt	nt	nt	i	nt	nt
COc1ccc(C(=O)NC2CCN(CC(=O)NCc3ccccc3F)CC2)cc1	i	i	40.2	i	i	i
COc1ccc(NC(=O)c2cc(C)nc3ccccc23)cc1S(=O)(=O)N1CCOCC1	i	i	i	i	i	nt
O=C(CSc1ncnc2scc(-c3ccccc3)c12)N1CCN(Cc2ccc3c(c2)OCO3)CC1	i	i	38.3	i	i	i
O=C(NC(=S)Nc1ccccc1N1CCCC1)c1ccc(-c2cccc([N+](=O)[O-])c2)o1	i	i	31.9	i	i	i
COc1ccc2ccccc2c1/C=N/NC(=O)c1nnn(-c2nonc2N)c1C(C)C	i	i	33.4	i	i	41.7
